Test results published in ChEMBL document CHEMBL4368872, “Synthesis and anticonvulsant activity of phenoxyacetyl derivatives of amines, including aminoalkanols and amino acids” (Medchemcomm, 2018).
Active and inactive are the calls of the source. No cut-off for these calls is given here.

Assays:
[1] = Neurotoxicity in CF-1 mouse at 300 mg/kg, ip measured after 0.5 hrs by rotarod test; format: toxicity, organism-based; conditions: in vivo
Summary of the method: (§1)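 Mice dosed i.p. were placed on a 1 in. knurled rod turning at 6 rpm. Toxicity was scored as failure to keep balance for at least 1 min, i.e. falling off three or more times. Results are reported as animals showing toxicity / animals tested at each time point.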

Salmonella typhimurium [2] = experiment: Antimutagenic activity against Salmonella typhimurium TA100 assessed as inhibition of NaN3-induced mutation at 50 ug/plate preincubated for 30 mins followed by top agar addition and measured after 48 hrs in presence of liver S9 fraction by Ames test relative to control; format: organism-based; conditions: salmonella enterica subsp. enterica serovar typhimurium, s9, 48 h
Mus musculus [3] = experiment: Anticonvulsant activity in CF-1 mouse model of maximal electroshock-induced seizure assessed as suppression of tonic hind limb extension at 30 mg/kg, ip measured at 4 hrs post dose; format: functional, organism-based
Summary of the method: (§2)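 Mice dosed i.p. and given maximal electroshock at 50 mA. Read-out is protection, reported as number protected / number tested at 0.25, 0.5, 1 and 4 h after dosing.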

[4] = Mutagenicity in Salmonella typhimurium TA1535 assessed as mutagenicity index at 50 to 500 ug/plate preincubated for 30 mins followed by top agar addition and measured after 48 hrs in absence of liver S9 fraction by Ames test; format: toxicity; conditions: salmonella enterica subsp. enterica serovar typhimurium, s9, 48 h
Summary of the method: (§3)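 Ames plate incorporation in S. typhimurium TA100 or TA1535, with or without S9. Overnight culture, compound in DMSO (50–500 µg per plate) and buffer or S9 mix preincubated 30 min at 37 °C, then top agar on glucose minimal agar. Incubated 48 h at 37 °C, revertants counted in triplicate. Vehicle negative control; NaN3 (−S9) and 2AA (+S9) positive controls. MI = revertants with compound / negative-control revertants; MI ≥ 2 with dose-response counts as positive.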

[5] = Mutagenicity in Salmonella typhimurium TA1535 assessed as mutagenicity index at 50 to 500 ug/plate preincubated for 30 mins followed by top agar addition and measured after 48 hrs in presence of liver S9 fraction by Ames test; format: toxicity, subcellular; conditions: salmonella enterica subsp. enterica serovar typhimurium, s9, 48 h; summary of the method: as §3
Mus musculus [6] = experiment: Anticonvulsant activity in CF-1 mouse model of subcutaneous pentylenetetrazole-induced seizure assessed as reduction in convulsions at 30 mg/kg, ip measured at 4 hrs post dose; format: functional, organism-based
Summary of the method: (§4)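 Mice dosed i.p., then given pentylenetetrazole 85 mg/kg in 0.9% NaCl s.c. into the posterior midline of the neck. Seizures watched for at least 30 min. Scored as protected / tested at 0.5 and 4 h.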

Mus musculus [7] = experiment: Anticonvulsant activity in CF-1 mouse model of subcutaneous pentylenetetrazole-induced seizure assessed as reduction in convulsions at 300 mg/kg, ip measured at 4 hrs post dose; format: functional, organism-based; summary of the method: as §4
Salmonella typhimurium [8] = experiment: Antimutagenic activity against Salmonella typhimurium TA1535 assessed as inhibition of NaN3-induced mutation at 500 ug/plate preincubated for 30 mins followed by top agar addition and measured after 48 hrs in presence of liver S9 fraction by Ames test relative to control; format: organism-based; conditions: salmonella enterica subsp. enterica serovar typhimurium, s9, 48 h
Mus musculus [9] = experiment: Anticonvulsant activity in CF-1 mouse model of maximal electroshock-induced seizure assessed as suppression of tonic hind limb extension at 300 mg/kg, ip measured at 4 hrs post dose; format: functional, organism-based; summary of the method: as §2
Mus musculus [10] = experiment: Anticonvulsant activity in CF-1 mouse model of maximal electroshock-induced seizure assessed as suppression of tonic hind limb extension at 30 mg/kg, ip measured at 0.5 hrs post dose; format: functional, organism-based; summary of the method: as §2
Salmonella typhimurium [11] = experiment: Antimutagenic activity against Salmonella typhimurium TA100 assessed as inhibition of NaN3-induced mutation at 500 ug/plate preincubated for 30 mins followed by top agar addition and measured after 48 hrs in presence of liver S9 fraction by Ames test relative to control; format: organism-based; conditions: salmonella enterica subsp. enterica serovar typhimurium, s9, 48 h
[12] = Neurotoxicity in CF-1 mouse at 100 mg/kg, ip measured after 4 hrs by rotarod test; format: toxicity, organism-based; conditions: in vivo; summary of the method: as §1
Mus musculus [13] = experiment: Anticonvulsant activity in CF-1 mouse model of maximal electroshock-induced seizure assessed as suppression of tonic hind limb extension at 100 mg/kg, ip measured at 0.5 hrs post dose; format: functional, organism-based; summary of the method: as §2
Salmonella typhimurium [14] = experiment: Antimutagenic activity against Salmonella typhimurium TA1535 assessed as inhibition of NaN3-induced mutation at 100 ug/plate preincubated for 30 mins followed by top agar addition and measured after 48 hrs in presence of liver S9 fraction by Ames test relative to control; format: organism-based; conditions: salmonella enterica subsp. enterica serovar typhimurium, s9, 48 h
Mus musculus [15] = experiment: Anticonvulsant activity in CF-1 mouse model of subcutaneous pentylenetetrazole-induced seizure assessed as reduction in convulsions at 100 mg/kg, ip measured at 4 hrs post dose; format: functional, organism-based; summary of the method: as §4
Mus musculus [16] = experiment: Anticonvulsant activity in CF-1 mouse model of subcutaneous pentylenetetrazole-induced seizure assessed as reduction in convulsions at 30 mg/kg, ip measured at 0.5 hrs post dose; format: functional, organism-based; summary of the method: as §4
Salmonella typhimurium [17] = experiment: Antimutagenic activity against Salmonella typhimurium TA100 assessed as inhibition of NaN3-induced mutation at 250 ug/plate preincubated for 30 mins followed by top agar addition and measured after 48 hrs in presence of liver S9 fraction by Ames test relative to control; format: organism-based; conditions: salmonella enterica subsp. enterica serovar typhimurium, s9, 48 h
Salmonella typhimurium [18] = experiment: Antimutagenic activity against Salmonella typhimurium TA100 assessed as inhibition of NaN3-induced mutation at 100 ug/plate preincubated for 30 mins followed by top agar addition and measured after 48 hrs in presence of liver S9 fraction by Ames test relative to control; format: organism-based; conditions: salmonella enterica subsp. enterica serovar typhimurium, s9, 48 h
[19] = Mutagenicity in Salmonella typhimurium TA100 assessed as mutagenicity index at 50 to 500 ug/plate preincubated for 30 mins followed by top agar addition and measured after 48 hrs in absence of liver S9 fraction by Ames test; format: toxicity; conditions: salmonella enterica subsp. enterica serovar typhimurium, s9, 48 h; summary of the method: as §3
[20] = Neurotoxicity in CF-1 mouse at 300 mg/kg, ip measured after 4 hrs by rotarod test; format: toxicity, organism-based; conditions: in vivo; summary of the method: as §1
Mus musculus [21] = experiment: Anticonvulsant activity in CF-1 mouse model of maximal electroshock-induced seizure assessed as suppression of tonic hind limb extension at 300 mg/kg, ip measured at 0.5 hrs post dose; format: functional, organism-based; summary of the method: as §2
Salmonella typhimurium [22] = experiment: Antimutagenic activity against Salmonella typhimurium TA1535 assessed as inhibition of NaN3-induced mutation at 250 ug/plate preincubated for 30 mins followed by top agar addition and measured after 48 hrs in presence of liver S9 fraction by Ames test relative to control; format: organism-based; conditions: salmonella enterica subsp. enterica serovar typhimurium, s9, 48 h
[23] = Neurotoxicity in CF-1 mouse at 30 mg/kg, ip measured after 0.5 hrs by rotarod test; format: toxicity, organism-based; conditions: in vivo; summary of the method: as §1
Mus musculus [24] = experiment: Anticonvulsant activity in CF-1 mouse model of subcutaneous pentylenetetrazole-induced seizure assessed as reduction in convulsions at 100 mg/kg, ip measured at 0.5 hrs post dose; format: functional, organism-based; summary of the method: as §4
Salmonella typhimurium [25] = experiment: Antimutagenic activity against Salmonella typhimurium TA1535 assessed as inhibition of NaN3-induced mutation at 50 ug/plate preincubated for 30 mins followed by top agar addition and measured after 48 hrs in presence of liver S9 fraction by Ames test relative to control; format: organism-based; conditions: salmonella enterica subsp. enterica serovar typhimurium, s9, 48 h
[26] = Mutagenicity in Salmonella typhimurium TA100 assessed as mutagenicity index at 50 to 500 ug/plate preincubated for 30 mins followed by top agar addition and measured after 48 hrs in presence of liver S9 fraction by Ames test; format: toxicity, subcellular; conditions: salmonella enterica subsp. enterica serovar typhimurium, s9, 48 h; summary of the method: as §3
Mus musculus [27] = experiment: Anticonvulsant activity in CF-1 mouse model of maximal electroshock-induced seizure assessed as suppression of tonic hind limb extension at 100 mg/kg, ip measured at 4 hrs post dose; format: functional, organism-based; summary of the method: as §2
[28] = Neurotoxicity in CF-1 mouse at 30 mg/kg, ip measured after 4 hrs by rotarod test; format: toxicity, organism-based; conditions: in vivo; summary of the method: as §1
Mus musculus [29] = experiment: Anticonvulsant activity in CF-1 mouse model of subcutaneous pentylenetetrazole-induced seizure assessed as reduction in convulsions at 300 mg/kg, ip measured at 0.5 hrs post dose; format: functional, organism-based; summary of the method: as §4

## Cc1cccc(C)c1OCC(=O)NCC(O)c1ccccc1 (centres undefined)
[1]
  Activity: Non-Toxic
Salmonella typhimurium [2]
  inhibition (INH): 17%
Mus musculus [3]
  Activity: inactive
[4]
  Activity index: 0.7 to 1.7
[5]
  Activity index: 0.7 to 1.7
Mus musculus [6]
  Activity: inactive
Mus musculus [7]
  Activity: inactive
Salmonella typhimurium [8]
  inhibition (INH): 13%
Mus musculus [9]
  Activity: inactive
Mus musculus [10]
  Activity: inactive
Salmonella typhimurium [11]
  inhibition (INH): 41%
[12]
  Activity: Non-Toxic
Mus musculus [13]
  Activity: inactive
Salmonella typhimurium [14]
  inhibition (INH): 45%
Mus musculus [15]
  Activity: inactive
Mus musculus [16]
  Activity: inactive
Salmonella typhimurium [17]
  inhibition (INH): 51%
Salmonella typhimurium [18]
  inhibition (INH): 45%
[19]
  Activity index: 0.7 to 1.7
[20]
  Activity: Non-Toxic
Mus musculus [21]
  Activity: inactive
Salmonella typhimurium [22]
  inhibition (INH): 35%
[23]
  Activity: Non-Toxic
Mus musculus [24]
  Activity: inactive
Salmonella typhimurium [25]
  inhibition (INH): 58%
[26]
  Activity index: 0.7 to 1.7
Mus musculus [27]
  Activity: inactive
[28]
  Activity: Non-Toxic
Mus musculus [29]
  Activity: inactive
